Laboratory results taken from ChEMBL document CHEMBL3600329, “Synthesis, biological profiling and mechanistic studies of 4-aminoquinoline-based heterodimeric compounds with dual trypanocidal-antiplasmodial activity” (Bioorg Med Chem, 2015).
pIC50: −log10 of the molar value.

How the values were obtained:
Trypanosoma brucei = assay: Trypanocidal activity against bloodstream form of Trypanosoma brucei 221 assessed as inhibition of parasite growth at pH 7.4 after 48 hrs by Spectramax plate reader analysis; type: functional, organism-based; conditions: Trypanosoma brucei, 221, 48 h
Outline: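 Bloodstream-form T. brucei strain 221 grown at 37 °C in modified Iscove's medium; log-phase cells diluted to 0.25 × 10^5 mL⁻¹, exposed to a range of compound concentrations in triplicate at 37 °C. Resazurin added after 48 h, read after a further 16 h. IC50 and IC90 = concentrations inhibiting growth 50% and 90%; mean of triplicate experiments ± SEM.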

Plasmodium falciparum = assay: Antiplasmodial activity against chloroquine-resistant Plasmodium falciparum K1 infected in human A+ erythrocytes assessed as inhibition of parasite growth after 48 hrs by LDH assay; type: functional, organism-based; conditions: K1, 48 h
Outline: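 Ring-stage cultures in human A+ erythrocytes (RPMI 1640, A+ serum, D-glucose), 2.5% haematocrit, 1% parasitaemia; twofold serial dilutions in duplicate, DMSO ≤0.5% final. 48 h at 37 °C under 93% N2/3% O2/4% CO2. Growth read as lactate dehydrogenase activity (APAD, lactate, diaphorase, NBT; 550 nm); % inhibition vs controls; IC50 by linear regression; mean of triplicate experiments.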

L6 = assay: Cytotoxicity against rat L6 cells assessed as inhibition of cell growth after 6 days by Spectramax fluorescence plate reader analysis; type: cell-based; conditions: L6, 144 h
Outline: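 L6 rat skeletal myoblasts seeded at 1×10^4 mL⁻¹ in growth medium containing a range of compound concentrations, incubated 6 days at 37 °C; resazurin added, fluorescence read after a further 8 h. IC50 = concentration inhibiting growth by 50%; mean of triplicate experiments ± SEM.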

[1] = Selectivity index, ratio of IC50 for rat L6 cells to IC50 for bloodstream form of Trypanosoma brucei 221; type: toxicity, cell-based; conditions: read-out: Ratio IC50
Outline: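 IC50 ratio, L6 over T. brucei. L6 cells seeded at 1×10^4 mL⁻¹ with compound, 6 days at 37 °C, then resazurin, 8 h more, fluorescence read. Log-phase bloodstream T. brucei 221 in modified Iscove's medium at 0.25 × 105 mL⁻¹, compound range in triplicate, 37 °C; resazurin at 48 h, read after 16 h more.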

[2] = Selectivity index, ratio of IC50 for rat L6 cells to IC50 for chloroquine-resistant Plasmodium falciparum K1; type: toxicity, cell-based; conditions: read-out: Ratio IC50
Outline: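 IC50 ratio, L6 over P. falciparum K1. L6 cells seeded at 1×10^4 mL⁻¹ with compound, 6 days at 37 °C, resazurin added, fluorescence after 8 h. Parasites in A+ erythrocytes (2.5% haematocrit, 1% parasitaemia) with twofold dilutions, 48 h at 37 °C in low-oxygen gas; growth read by LDH activity at 550 nm.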

Acetylcholinesterase = Acetylcholinesterase (Homo sapiens, UniProt P22303); assay: Inhibition of human recombinant AChE using acetylthiocholine iodide as substrate preincubated with enzyme for 20 mins prior to substrate addition by Ellman's method
Sequence of Acetylcholinesterase (P22303 whole entry): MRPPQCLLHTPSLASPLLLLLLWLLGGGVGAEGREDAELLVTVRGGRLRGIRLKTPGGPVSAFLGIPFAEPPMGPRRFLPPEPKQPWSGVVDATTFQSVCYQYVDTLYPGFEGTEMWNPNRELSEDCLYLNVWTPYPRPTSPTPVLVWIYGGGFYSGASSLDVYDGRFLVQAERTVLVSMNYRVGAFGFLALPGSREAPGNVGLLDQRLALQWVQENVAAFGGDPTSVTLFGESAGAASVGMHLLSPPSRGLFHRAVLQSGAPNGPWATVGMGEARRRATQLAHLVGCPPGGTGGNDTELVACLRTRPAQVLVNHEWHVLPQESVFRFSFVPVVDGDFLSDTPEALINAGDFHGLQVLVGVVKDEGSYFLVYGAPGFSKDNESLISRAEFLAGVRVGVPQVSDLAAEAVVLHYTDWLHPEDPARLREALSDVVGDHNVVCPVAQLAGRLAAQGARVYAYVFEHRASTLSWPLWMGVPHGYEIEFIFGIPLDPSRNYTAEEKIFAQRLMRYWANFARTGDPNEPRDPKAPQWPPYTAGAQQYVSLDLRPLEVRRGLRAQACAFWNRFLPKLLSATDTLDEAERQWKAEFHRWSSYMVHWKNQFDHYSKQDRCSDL
Outline: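 Ellman assay in 0.1 M phosphate buffer pH 8.0 with hAChE 0.02 u/mL and 333 µM DTNB. At least 10 inhibitor concentrations, in duplicate, preincubated 20 min at 37 °C. Then 450 µM acetylthiocholine iodide, 5 min at 37 °C; absorbance at 414 nm against an uninhibited sample. IC50 by non-linear regression; mean ± S.E.M. of at least 4 experiments.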

[3] = Permeability by PAMPA-BBB assay; type: ADME; conditions: read-out: Peff
Outline: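 Parallel artificial membrane permeation through porcine brain lipid extract, using PBS:EtOH 70:30; effective permeability Pe reported as mean ± SD of three independent experiments.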

Compound | pIC50 (Trypanosoma brucei) | IC90 (Trypanosoma brucei) | pIC50 (Plasmodium falciparum) | pIC50 (L6) | selectivity ratio [1] | selectivity ratio [2] | pIC50 (Acetylcholinesterase) | Papp [3]
CC1=CC2Cc3nc4ccccc4c(NCCCCCCCCCCNc4c5c(nc6ccccc46)CCCC5)c3C(C1)C2 (stereo not given) | 6.62 | 310 nM | 5.46 | > 6.00 | < 4.2 | < 0.29 | 8.19 | 6.3 ×10⁻⁶ cm/s
CC1=CC2Cc3nc4cc(Cl)ccc4c(NCCCN(C)CCCNc4c5c(nc6cc(Cl)ccc46)CCCC5)c3C(C1)C2 (stereo not given) | 6.55 | 400 nM | 6.28 | > 6.00 | < 3.6 | < 1.9 | – | –
COc1cc2c(cc1OC)C(=O)C(CC1CCN(CCNc3c4c(nc5ccccc35)CCCC4)CC1)C2 (stereo not given) | 6.39 | 880 nM | < 5.09 | > 5.52 | < 7.3 | < 0.37 | – | –
CC1=CC2Cc3nc4cc(Cl)ccc4c(NCCCCCCCCCNc4c5c(nc6cc(Cl)ccc46)CCCC5)c3C(C1)C2 (stereo not given) | 6.62 | 520 nM | < 5.17 | 4.40 | 167 | < 5.9 | – | –
CC1=CC2Cc3nc4ccccc4c(NCCCCCCCCCCCCNc4c5c(nc6cc(Cl)ccc46)CCCC5)c3C(C1)C2 (stereo not given) | 6.26 | 750 nM | < 5.16 | 5.56 | 5 | < 0.4 | 8.44 | 11 ×10⁻⁶ cm/s
CC1=CC2Cc3nc4cc(Cl)ccc4c(NCCCCCCNc4c5c(nc6cc(Cl)ccc46)CCCC5)c3C(C1)C2 (stereo not given) | 6.25 | 790 nM | 5.36 | 5.96 | 2 | 0.25 | – | –
COc1cc2c(cc1OC)CC(CC1CCN(CCNc3c4c(nc5cc(Cl)ccc35)CCCC4)CC1)C2 | 6.01 | 2390 nM | < 5.11 | 5.62 | 2.5 | < 0.31 | – | –
CCC1=CC2Cc3nc4cc(Cl)ccc4c(NCCN4CCC(CC5Cc6cc(OC)c(OC)cc6C5)CC4)c3C(C1)C2 (stereo not given) | 6.54 | 700 nM | < 5.15 | 5.45 | 12 | < 0.5 | – | –
CC1=CC2Cc3nc4cc(Cl)ccc4c(NCCCCCCCCCCCCNc4c5c(nc6ccccc46)CCCC5)c3C(C1)C2 (stereo not given) | 6.46 | 520 nM | < 5.16 | 5.98 | 3 | < 0.15 | 8.72 | 10.8 ×10⁻⁶ cm/s
CC1=CC2Cc3nc4cc(Cl)ccc4c(NCCCCCCCCCCNc4c5c(nc6cc(Cl)ccc46)CCCC5)c3C(C1)C2 (stereo not given) | 6.77 | 490 nM | 5.68 | 5.58 | 15 | 1.3 | – | –
CC1=CC2Cc3nc4cc(Cl)ccc4c(NCCCCCCNc4c5c(nc6ccccc46)CCCC5)c3C(C1)C2 (stereo not given) | 6.33 | 660 nM | 5.52 | 5.93 | 2.5 | 0.39 | – | –
CC1=CC2Cc3nc4cc(Cl)ccc4c(NCCCCCCCNc4c5c(nc6ccccc46)CCCC5)c3C(C1)C2 (stereo not given) | 6.62 | 430 nM | 6.33 | > 6.00 | < 4.2 | < 2.1 | – | –
COc1cc2c(cc1OC)C(=O)C(CC1CCN(CCCNc3c4c(nc5ccccc35)CCCC4)CC1)C2 (stereo not given) | 6.55 | 620 nM | – | > 6.00 | < 3.6 | – | – | –
CC1=CC2Cc3nc4ccccc4c(NCCCCCCCCCCNc4c5c(nc6cc(Cl)ccc46)CCCC5)c3C(C1)C2 (stereo not given) | 6.47 | 430 nM | 5.36 | 5.95 | 3.3 | 0.25 | 8.83 | 17.2 ×10⁻⁶ cm/s
COc1cc2c(cc1OC)C(=O)C(CC1CCN(CCNc3c4c(nc5cc(Cl)ccc35)CCCC4)CC1)C2 (stereo not given) | 6.52 | 680 nM | 5.31 | > 5.52 | < 10 | < 0.62 | – | –
CC1=CC2Cc3nc4cc(Cl)ccc4c(NCCCCCCCCNc4c5c(nc6cc(Cl)ccc46)CCCC5)c3C(C1)C2 (stereo not given) | 6.77 | 460 nM | < 5.15 | 6.01 | 5.7 | < 0.14 | – | –
CC1=CC2Cc3nc4cc(Cl)ccc4c(NCCCCCCCNc4c5c(nc6cc(Cl)ccc46)CCCC5)c3C(C1)C2 (stereo not given) | 6.57 | 430 nM | < 5.16 | > 5.52 | < 11 | < 0.44 | – | –
CC1=C[C@H]2Cc3nc4cc(Cl)ccc4c(NCCCCCCCNc4c5c(nc6ccccc46)CCCC5)c3[C@@H](C1)C2 | 6.68 | 420 nM | 6.46 | 6.14 | 3.5 | 2.1 | – | –
COc1cc2c(cc1OC)CC(CC1CCN(CCNc3c4c(nc5ccccc35)CCCC4)CC1)C2 | 6.42 | 790 nM | 5.59 | > 5.52 | < 7.9 | < 1.2 | – | –
CC1=CC2Cc3nc4cc(Cl)ccc4c(NCCCCCCCCCCNc4c5c(nc6ccccc46)CCCC5)c3C(C1)C2 (stereo not given) | 6.85 | 480 nM | – | 5.78 | 12 | – | – | –
CC1=CC2Cc3nc4cc(Cl)ccc4c(NCCCN(C)CCCNc4c5c(nc6ccccc46)CCCC5)c3C(C1)C2 (stereo not given) | 6.49 | 450 nM | 6.37 | > 6.00 | < 3.1 | < 2.3 | – | –
CC1=CC2Cc3nc4cc(Cl)ccc4c(NCCCCCCCCCCCCNc4c5c(nc6cc(Cl)ccc46)CCCC5)c3C(C1)C2 (stereo not given) | 6.23 | 770 nM | < 5.18 | 5.25 | 9.5 | < 0.85 | 8.46 | 16.8 ×10⁻⁶ cm/s
CC1=C[C@@H]2Cc3nc4cc(Cl)ccc4c(NCCCCCCCNc4c5c(nc6ccccc46)CCCC5)c3[C@H](C1)C2 | 6.54 | 490 nM | 6.34 | > 6.00 | < 3.4 | < 2.2 | – | –
COc1cc2c(cc1OC)CC(CC1CCN(CCNc3c4c(nc5cc(Cl)ccc35)CC3C=C(C)CC4C3)CC1)C2 (stereo not given) | 6.31 | 1180 nM | < 5.15 | 5.17 | 14 | < 1 | – | –
CCC1=C[C@@H]2Cc3nc4cc(Cl)ccc4c(NCCCN4CCC(CC5Cc6cc(OC)c(OC)cc6C5)CC4)c3[C@H](C1)C2 | 6.59 | 1330 nM | 6.09 | 5.67 | 8.3 | 2.7 | – | –
CCC1=C[C@@H]2Cc3nc4cc(Cl)ccc4c(NCCN4CCC(CC5Cc6cc(OC)c(OC)cc6C5)CC4)c3[C@H](C1)C2 | 6.54 | 720 nM | < 5.15 | 5.20 | 22 | < 0.89 | – | –
CC1=CC2Cc3nc4ccccc4c(NCCCCCCCCCCCCNc4c5c(nc6ccccc46)CCCC5)c3C(C1)C2 (stereo not given) | 6.68 | 280 nM | < 5.14 | > 6.00 | < 4.8 | < 0.14 | 8.00 | 7.3 ×10⁻⁶ cm/s
